# ChEMBL document CHEMBL5058577, “EUbOPEN Chemogenomics Library 2 (Multiplex)” (2022)
# System: HEK-293T
# Assay: Multiplex assay against HEK293T
# Assay type: toxicity, cell-based
# Conditions: human
# In short: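 Four dyes were applied at seeding to live cells: Hoechst33342, BioTracker Green Microtubule Cytoskeleton Dye, MitoTracker Red and Annexin V Alexa Fluor 680. Imaging after compound addition used a CQ1 microscope at 37°C and 5% CO2. CellPathfinder machine-learning gating then sorted cells into Hoechst high-intensity objects or normal cells, normal cells into healthy, pyknosed or fragmented nuclei, and pyknosed cells into mitotic or apoptotic, with tubulin, mitochondrial-mass and membrane-permeability phenotypes given as per cents of healthy-nucleus cells.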
# [1] = 12 h, 1 µM, compound concentration 1 uM, replicate 1
# [2] = 12 h, 1 µM, compound concentration 1 uM, replicate 2
# [3] = 12 h, 10 µM, compound concentration 10 uM, replicate 1
# [4] = 12 h, 10 µM, compound concentration 10 uM, replicate 2
# [5] = 24 h, 1 µM, compound concentration 1 uM, replicate 1
# [6] = 24 h, 1 µM, compound concentration 1 uM, replicate 2
# [7] = 24 h, 10 µM, compound concentration 10 uM, replicate 1
# [8] = 24 h, 10 µM, compound concentration 10 uM, replicate 2
# [9] = 48 h, 1 µM, compound concentration 1 uM, replicate 1
# [10] = 48 h, 1 µM, compound concentration 1 uM, replicate 2
# [11] = 48 h, 10 µM, compound concentration 10 uM, replicate 1
# [12] = 48 h, 10 µM, compound concentration 10 uM, replicate 2
structure (smiles),measurement,setting,value
CN1CCN(c2nc3cc(C(F)(F)F)ccc3n3cccc23)CC1.O=C(O)/C=C\C(=O)O.O=C(O)/C=C\C(=O)O,Population Apoptotic (%),[1],37%
same,Population Fragmented Nuclei (%),[1],5%
same,Population Healthy Nuclei (%),[1],80%
same,Population Hoechst High Intensity Objects (%),[1],10%
same,Population Membrane Permeable-Phenotype (%),[1],0%
same,Population Mitochondria Different-Phenotype (%),[1],48%
same,Population Mitotic Cells (%),[1],62%
same,Population Normal (%),[1],89%
same,Population Pyknosed Nuclei (%),[1],13%
same,Population Tubulin-Different-Phenotype (%),[1],33%
same,Total Cell Count,[1],438
same,Population Apoptotic (%),[2],53%
same,Population Fragmented Nuclei (%),[2],8%
same,Population Healthy Nuclei (%),[2],77%
same,Population Hoechst High Intensity Objects (%),[2],5%
same,Population Mitochondria Different-Phenotype (%),[2],76%
same,Population Mitotic Cells (%),[2],46%
same,Population Normal (%),[2],94%
same,Population Pyknosed Nuclei (%),[2],14%
same,Population Tubulin-Different-Phenotype (%),[2],35%
same,Total Cell Count,[2],332
same,Population Apoptotic (%),[3],68%
same,Population Fragmented Nuclei (%),[3],7%
same,Population Healthy Nuclei (%),[3],76%
same,Population Hoechst High Intensity Objects (%),[3],14%
same,Population Membrane Permeable-Phenotype (%),[3],0%
same,Population Mitochondria Different-Phenotype (%),[3],73%
same,Population Mitotic Cells (%),[3],31%
same,Population Normal (%),[3],85%
same,Population Pyknosed Nuclei (%),[3],15%
same,Population Tubulin-Different-Phenotype (%),[3],64%
same,Total Cell Count,[3],396
same,Population Apoptotic (%),[4],64%
same,Population Fragmented Nuclei (%),[4],5%
same,Population Hoechst High Intensity Objects (%),[4],9%
same,Population Mitochondria Different-Phenotype (%),[4],89%
same,Population Mitotic Cells (%),[4],35%
same,Population Normal (%),[4],90%
same,Population Pyknosed Nuclei (%),[4],18%
same,Population Tubulin-Different-Phenotype (%),[4],66%
same,Total Cell Count,[4],286
same,Population Apoptotic (%),[5],33%
same,Population Fragmented Nuclei (%),[5],9%
same,Population Healthy Nuclei (%),[5],81%
same,Population Hoechst High Intensity Objects (%),[5],6%
same,Population Membrane Permeable-Phenotype (%),[5],1%
same,Population Mitochondria Different-Phenotype (%),[5],30%
same,Population Mitotic Cells (%),[5],66%
same,Population Normal (%),[5],93%
same,Population Pyknosed Nuclei (%),[5],9%
same,Population Tubulin-Different-Phenotype (%),[5],24%
same,Total Cell Count,[5],557
same,Population Apoptotic (%),[6],54%
same,Population Fragmented Nuclei (%),[6],6%
same,Population Healthy Nuclei (%),[6],83%
same,Population Membrane Permeable-Phenotype (%),[6],0%
same,Population Mitochondria Different-Phenotype (%),[6],50%
same,Population Mitotic Cells (%),[6],45%
same,Population Pyknosed Nuclei (%),[6],10%
same,Population Tubulin-Different-Phenotype (%),[6],25%
same,Total Cell Count,[6],390
same,Population Apoptotic (%),[7],41%
same,Population Fragmented Nuclei (%),[7],8%
same,Population Healthy Nuclei (%),[7],77%
same,Population Hoechst High Intensity Objects (%),[7],9%
same,Population Membrane Permeable-Phenotype (%),[7],0%
same,Population Mitochondria Different-Phenotype (%),[7],65%
same,Population Mitotic Cells (%),[7],58%
same,Population Normal (%),[7],90%
same,Population Pyknosed Nuclei (%),[7],13%
same,Population Tubulin-Different-Phenotype (%),[7],62%
same,Total Cell Count,[7],490
same,Population Apoptotic (%),[8],63%
same,Population Fragmented Nuclei (%),[8],10%
same,Population Healthy Nuclei (%),[8],78%
same,Population Hoechst High Intensity Objects (%),[8],7%
same,Population Mitochondria Different-Phenotype (%),[8],79%
same,Population Mitotic Cells (%),[8],36%
same,Population Normal (%),[8],92%
same,Population Pyknosed Nuclei (%),[8],10%
same,Population Tubulin-Different-Phenotype (%),[8],58%
same,Total Cell Count,[8],378
same,Population Apoptotic (%),[9],20%
same,Population Fragmented Nuclei (%),[9],13%
same,Population Healthy Nuclei (%),[9],78%
same,Population Hoechst High Intensity Objects (%),[9],3%
same,Population Membrane Permeable-Phenotype (%),[9],2%
same,Population Mitochondria Different-Phenotype (%),[9],17%
same,Population Mitotic Cells (%),[9],79%
same,Population Normal (%),[9],96%
same,Population Pyknosed Nuclei (%),[9],7%
same,Population Tubulin-Different-Phenotype (%),[9],17%
same,Total Cell Count,[9],915
same,Population Apoptotic (%),[10],37%
same,Population Healthy Nuclei (%),[10],79%
same,Population Hoechst High Intensity Objects (%),[10],5%
same,Population Membrane Permeable-Phenotype (%),[10],0%
same,Population Mitochondria Different-Phenotype (%),[10],42%
same,Population Mitotic Cells (%),[10],62%
same,Population Normal (%),[10],94%
same,Population Tubulin-Different-Phenotype (%),[10],21%
same,Total Cell Count,[10],535
same,Population Apoptotic (%),[11],50%
same,Population Fragmented Nuclei (%),[11],15%
same,Population Healthy Nuclei (%),[11],75%
same,Population Hoechst High Intensity Objects (%),[11],10%
same,Population Membrane Permeable-Phenotype (%),[11],2%
same,Population Mitochondria Different-Phenotype (%),[11],41%
same,Population Mitotic Cells (%),[11],50%
same,Population Normal (%),[11],89%
same,Population Pyknosed Nuclei (%),[11],8%
same,Population Tubulin-Different-Phenotype (%),[11],44%
same,Total Cell Count,[11],672
same,Population Apoptotic (%),[12],52%
same,Population Fragmented Nuclei (%),[12],11%
same,Population Healthy Nuclei (%),[12],77%
same,Population Hoechst High Intensity Objects (%),[12],12%
same,Population Membrane Permeable-Phenotype (%),[12],0%
same,Population Mitochondria Different-Phenotype (%),[12],65%
same,Population Mitotic Cells (%),[12],47%
same,Population Normal (%),[12],87%
same,Population Pyknosed Nuclei (%),[12],10%
same,Population Tubulin-Different-Phenotype (%),[12],56%
same,Total Cell Count,[12],472
